Reference: ChEMBL document CHEMBL1800048, “Gambogic acid, a natural product inhibitor of Hsp90” (J Nat Prod, 2011)
Activity calls are given as the source filed them. The rule behind the calls is not given here.

How the values were obtained:
Heat shock protein HSP90 [1] = biological target: T1, Heat shock protein HSP90 (Homo sapiens, UniProt P07900+P08238); assay: Binding affinity to human Hsp90 N-terminal domain (1 to 241) expressed in Escherichia coli DE-3 Star cells by SPR analysis
Heat shock protein HSP90 [2] = biological target: T1, Heat shock protein HSP90; assay: Inhibition of Hsp90 in human MCF7 cells assessed as induction of Hsp90 expression after 36 hrs by Western blot analysis; type: cell-based
In short: (§1)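 Cells (1×10^6 per dish) were attached overnight, then exposed to the compound for 36 h. […] Extracts (10 µg protein) were Western blotted for Her2, Akt, Raf-1, Hsp90 and Hsp70, with actin as loading control.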

SK-BR-3 = assay: Antiproliferative activity against human SKBR3 cells assessed as inhibition of cell growth after 72 hrs by cell titer 96 assay; type: functional; conditions: SK-BR-3, 72 h
In short: (§2)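 Cells seeded at 2000/well and left to attach overnight. HeLa was grown in MEM with non-essential amino acids, 2 mM glutamine and 10% FBS. SkBr3 was grown in DMEM/F12 (1:1) with penicillin/streptomycin and 10% FBS. Varying compound concentrations or 1% DMSO vehicle were added for 72 h at 37 °C. Tetrazolium reagent was added for 1 h, then A490 read; viability expressed as % of DMSO wells.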

Heat shock protein HSP90 [3] = biological target: T1, Heat shock protein HSP90; assay: Binding affinity to human Hsp90 C-terminal domain (531 to 732) expressed in Escherichia coli DE-3cstar cells by SPR analysis
In short: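 Hsp90 N-terminal (aa 1–241) or C-terminal (aa 531–732) domain was expressed in E. coli, Ni-NTA purified, His-tag TEV-cleaved, then gel-filtered and biotinylated for SPR. Analyte was injected in 10 mM PIPES pH 7.4, 300 mM NaCl, 2% DMSO at 15 µL/min, 25 °C. […] Triplicates; ka, kd and KD were derived from fits.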

Heat shock protein HSP90 [4] = biological target: T1, Heat shock protein HSP90; assay: Inhibition of Hsp90 in human MCF7 cells assessed as Akt degradation after 36 hrs by Western blot analysis; type: cell-based
In short: as §1

Heat shock protein HSP90 [5] = biological target: T1, Heat shock protein HSP90; assay: Binding affinity to human Hsp90 N-terminal domain (1 to 241) expressed in Escherichia coli DE-3 Star cells by SPR analysis in presence of 20 uM geldanamycin
[6] = Inhibition of Hsp90-mediated [35S]His-tagged HRI maturation in heme-deficient reticulocyte lysate at 50 uM after 45 mins by SDS-PAGE and autoradiography
In short: (§3)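 [35S]His-tagged wild-type HRI was made by transcription-translation in reticulocyte lysate. Compound or 4% v/v DMSO was added at 20 min, followed by 10 min more. Samples were diluted into 7 volumes of heme-deficient lysate holding the same compound concentration; hemin-supplemented (20 µM) lysate was the reference. After 45 min, HRI was captured on Ni-NTA on ice for 1 h. Maturation was scored by mobility shift on SDS-PAGE and autoradiography.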

Heat shock protein HSP90 [7] = biological target: T1, Heat shock protein HSP90; assay: Inhibition of Hsp90 in human SKBR3 cells assessed as induction of Hsp90 expression after 36 hrs by Western blot analysis; type: cell-based; conditions: SK-BR-3
In short: as §1

Heat shock protein HSP90 [8] = biological target: T1, Heat shock protein HSP90; assay: Inhibition of Hsp90 in human HeLa cells assessed as Akt degradation at 0.01 to 20 uM by Western blot analysis; type: cell-based
In short: as §1

Heat shock protein HSP90 [9] = biological target: T1, Heat shock protein HSP90; assay: Inhibition of Hsp90 in human SKBR3 cells assessed as Her2 degradation after 36 hrs by Western blot analysis; type: cell-based; conditions: SK-BR-3
In short: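 SkBr3 cells (1×10^6 per dish) were attached overnight, then exposed to the compound for 36 h. […] Her2 was Western blotted from 1 µg extract protein, with actin as loading control.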

Heat shock protein HSP90 [10] = biological target: T1, Heat shock protein HSP90; assay: Inhibition of Hsp90 in human SKBR3 cells assessed as Raf degradation after 36 hrs by Western blot analysis; type: cell-based; conditions: SK-BR-3
In short: as §1

Heat shock protein HSP90 [11] = biological target: T1, Heat shock protein HSP90; assay: Inhibition of Hsp90 in human MCF7 cells assessed as Raf degradation after 36 hrs by Western blot analysis; type: cell-based
In short: as §1

[12] = Inhibition of Hsp90-dependent refolding of luciferase in reticulocyte lysate by microplate reader
Heat shock protein HSP90 [13] = biological target: T1, Heat shock protein HSP90; assay: Inhibition of Hsp90 in human MCF7 cells assessed as Her2 degradation after 36 hrs by Western blot analysis; type: cell-based
In short: as §1

Heat shock protein HSP90 [14] = biological target: T1, Heat shock protein HSP90; assay: Inhibition of Hsp90 in human HeLa cells assessed as Raf degradation at 0.01 to 20 uM after 36 hrs by Western blot analysis; type: cell-based
In short: as §1

Heat shock protein HSP90 [15] = biological target: T1, Heat shock protein HSP90; assay: Inhibition of Hsp90 in human SKBR3 cells assessed as Akt degradation after 36 hrs by Western blot analysis; type: cell-based; conditions: SK-BR-3
In short: as §1

Heat shock protein HSP90 [16] = biological target: T1, Heat shock protein HSP90; assay: Inhibition of Hsp90 in human SKBR3 cells assessed as induction of Hsp70 expression after 36 hrs by Western blot analysis; type: cell-based; conditions: SK-BR-3
In short: as §1

Heat shock protein HSP90 [17] = biological target: T1, Heat shock protein HSP90; assay: Inhibition of Hsp90 in human HeLa cells assessed as Her2 degradation at 0.01 to 20 uM after 36 hrs by Western blot analysis; type: cell-based
In short: as §1

[18] = biological target: T2, Hsp90 co-chaperone Cdc37 (Homo sapiens) (UniProt Q16543); conditions: 50 uM
T2 sequence (whole entry): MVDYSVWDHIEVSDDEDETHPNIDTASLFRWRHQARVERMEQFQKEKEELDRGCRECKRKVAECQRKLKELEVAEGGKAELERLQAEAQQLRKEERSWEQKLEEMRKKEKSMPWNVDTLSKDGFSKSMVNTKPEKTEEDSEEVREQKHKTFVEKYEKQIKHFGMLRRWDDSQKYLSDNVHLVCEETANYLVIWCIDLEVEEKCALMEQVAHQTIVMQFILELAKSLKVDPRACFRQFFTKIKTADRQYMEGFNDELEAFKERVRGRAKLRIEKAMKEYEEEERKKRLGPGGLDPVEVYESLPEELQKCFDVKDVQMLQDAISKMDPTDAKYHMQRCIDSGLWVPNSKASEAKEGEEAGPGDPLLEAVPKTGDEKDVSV

Heat shock protein HSP90 [19] = biological target: T1, Heat shock protein HSP90; assay: Inhibition of Hsp90 in human MCF7 cells assessed as induction of Hsp70 expression after 36 hrs by Western blot analysis; type: cell-based
In short: as §1

[20] = Effect on [35S]His-tagged HRI stability in heme-deficient reticulocyte lysate assessed as loss of [35S]His-tagged HRI at 50 uM after 45 mins by SDS-PAGE and autoradiography
HeLa = assay: Antiproliferative activity against human HeLa cells assessed as inhibition of cell growth after 72 hrs by cell titer 96 assay; type: functional
In short: as §2

Heat shock protein HSP90 [21] = biological target: T1, Heat shock protein HSP90; assay: Binding affinity to human full length Hsp90 expressed in insect Sf9 cells by SPR analysis
In short: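 Full-length human Hsp90β from baculovirus-infected Sf9 cells was amine-coupled by EDC/NHS to a carboxyl SPR chip (about 2000 RU). Compound at 1.0–50 µM was injected in 10 mM PIPES pH 7.4, 300 mM NaCl, 2% DMSO at 15 µL/min, 25 °C. Measured in triplicate; ka, kd and KD were derived from curve fits.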

[22] = Inhibition of Hsp90-mediated [35S]His-tagged HRI maturation in heme-deficient reticulocyte lysate at 4 mM after 45 mins by SDS-PAGE and autoradiography
In short: (§4)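 Wild-type [35S]His-tagged HRI made by coupled transcription-translation in reticulocyte lysate with [35S]methionine. Compound or DMSO (4% v/v) added after 20 min, then 10 min more. Sample diluted into 7 volumes of heme-deficient lysate (hemin 20 µM as reference) holding the same compound level, 45 min. HRI pulled down on NTA-Ni resin, 1 h on ice. SDS-PAGE and autoradiography; mobility shift and band densitometry as % of minus-heme control.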

[23] = Effect on [35S]His-tagged HRI stability in heme-deficient reticulocyte lysate assessed as loss of [35S]His-tagged HRI at 4 mM after 45 mins by SDS-PAGE and autoradiography
In short: as §4

[24] = biological target: T2, Hsp90 co-chaperone Cdc37 (Homo sapiens); conditions: 100 uM
[25] = Inhibition of Hsp90-mediated [35S]His-tagged HRI maturation in heme-deficient reticulocyte lysate at 100 uM after 45 mins by SDS-PAGE and autoradiography
In short: as §3

[26] = Effect on [35S]His-tagged HRI stability in heme-deficient reticulocyte lysate assessed as loss of [35S]His-tagged HRI at 100 uM after 45 mins by SDS-PAGE and autoradiography
[27] = Effect on [35S]His-tagged HRI stability in heme-deficient reticulocyte lysate assessed as loss of [35S]His-tagged HRI at 20 mM after 45 mins by SDS-PAGE and autoradiography
In short: as §4

[28] = Inhibition of Hsp90-mediated [35S]His-tagged HRI maturation in heme-deficient reticulocyte lysate at 20 mM after 45 mins by SDS-PAGE and autoradiography
In short: as §4

[29] = biological target: Hsp90 co-chaperone Cdc37 (Homo sapiens) (UniProt Q16543); conditions: 20 mM
[30] = Inhibition of Hsp90-mediated [35S]His-tagged HRI maturation in heme-deficient reticulocyte lysate at 400 uM after 45 mins by SDS-PAGE and autoradiography
In short: as §3

[31] = Effect on [35S]His-tagged HRI stability in heme-deficient reticulocyte lysate assessed as loss of [35S]His-tagged HRI at 400 uM after 45 mins by SDS-PAGE and autoradiography
[32] = Effect on [35S]His-tagged HRI stability in heme-deficient reticulocyte lysate assessed as loss of [35S]His-tagged HRI at 80 uM after 45 mins by SDS-PAGE and autoradiography
In short: as §4

[33] = Inhibition of Hsp90-mediated [35S]His-tagged HRI maturation in heme-deficient reticulocyte lysate at 80 uM after 45 mins by SDS-PAGE and autoradiography
In short: as §4

[34] = biological target: T2, Hsp90 co-chaperone Cdc37 (Homo sapiens); assay: Inhibition of Cdc37 interaction with heme-regulated [35S]His-tagged eIF2alpha K199R mutant kinase in reticulocyte lysate assessed as coadsorbed Cdc37 at 80 uM after 40 mins by SDS-PAGE and Western blot analysis
In short: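 His-tagged kinase-dead HRI K199R made by TnT in reticulocyte lysate with [35S]methionine. After 10 min of synthesis, compound or DMSO (4% v/v) added, then 40 min more. Immunoadsorbed with anti-His-tag antibody on anti-mouse-IgG agarose. Washed four times in 10 mM PIPES pH 7.2, 100 mM NaCl. Co-adsorbed Hsp90, Hsp70 and Cdc37 read by SDS-PAGE and Western blot; plasmid-free lysate as nonspecific control.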

CC(C)=CCC[C@]1(C)C=Cc2c(O)c3c(c(CC=C(C)C)c2O1)O[C@]12C(=C[C@@H]4C[C@H]1C(C)(C)O[C@@]2(C/C=C(/C)C(=O)O)C4=O)C3=O [GAMBOGIC ACID]
Kd (Heat shock protein HSP90 [1]): 7600 nM | inhibition (Heat shock protein HSP90 [2]): Dose-dependent effect | GI50 (SK-BR-3): 800 nM | Activity (Heat shock protein HSP90 [3]): inactive | inhibition (Heat shock protein HSP90 [4]): Dose-dependent effect | Kd (Heat shock protein HSP90 [5]): 7000 nM | inhibition [6]: inactive | inhibition (Heat shock protein HSP90 [7]): Dose-dependent effect | inhibition (Heat shock protein HSP90 [8]): Active | inhibition (Heat shock protein HSP90 [9]): Dose-dependent effect | inhibition (Heat shock protein HSP90 [10]): Dose-dependent effect | inhibition (Heat shock protein HSP90 [11]): Dose-dependent effect | IC50 [12]: 2000 nM | inhibition (Heat shock protein HSP90 [13]): Dose-dependent effect | inhibition (Heat shock protein HSP90 [14]): Active | inhibition (Heat shock protein HSP90 [15]): Dose-dependent effect | inhibition (Heat shock protein HSP90 [16]): Dose-dependent effect | inhibition (Heat shock protein HSP90 [17]): Active | Activity [18]: inactive | inhibition (Heat shock protein HSP90 [19]): Dose-dependent effect | Activity [20]: 10% | GI50 (HeLa): 1500 nM | Kd (Heat shock protein HSP90 [21]): 9800 nM

CO[C@@H]1[C@@H](OC(N)=O)[C@@H](O)[C@H](Oc2ccc3c(O)c(NC(=O)c4ccc(O)c(CC=C(C)C)c4)c(=O)oc3c2C)OC1(C)C
inhibition [22]: Active | Activity [23]: 90%

CC1=C(O)C(=O)C=C2C1=CC=C1[C@@]2(C)CC[C@@]2(C)[C@@H]3C[C@](C)(C(=O)O)CC[C@]3(C)CC[C@]12C [CELASTROL]
Activity [24]: inactive | IC50 [12]: 20000 nM | inhibition [25]: Active | Activity [26]: 40%

SODIUM MOLYBDATE
Activity [27]: 10% | inhibition [28]: Active | Activity [29]: Active

CO[C@H]1[C@H](OC(=O)c2ccc(C)[nH]2)[C@H](O)[C@@H](Oc2ccc3c(O)c(NC(=O)c4c[nH]c(C(=O)Nc5c(O)c6ccc(O[C@H]7OC(C)(C)[C@@H](OC)[C@H](OC(=O)c8ccc(C)[nH]8)[C@@H]7O)c(C)c6oc5=O)c4C)c(=O)oc3c2C)OC1(C)C
inhibition [30]: Active | Activity [31]: 80%

COC1=C2C[C@@H](C)C[C@H](OC)[C@H](O)[C@@H](C)/C=C(\C)[C@H](OC(N)=O)[C@@H](OC)/C=C\C=C(/C)C(=O)NC(=CC1=O)C2=O
Activity [32]: 0% | inhibition [33]: Active | Activity [34]: Active
